Results: ChEMBL document CHEMBL5329156, “Discovery and development of novel substituted monohydrazides as potent antifungal agents” (RSC Med Chem, 2023)
In brackets after ≈: the same amount, converted by molar mass.

What was measured:
Assay type in all cases: functional
Aspergillus fumigatus [1] = experiment: Antifungal activity against Aspergillus fumigatus NRRL 6113 assessed as fungal growth inhibition by double dilution method
Aspergillus nidulans = experiment: Antifungal activity against Aspergillus nidulans ATCC 38163 assessed as fungal growth inhibition by double dilution method
Cryptococcus neoformans = experiment: Antifungal activity against Cryptococcus neoformans ATCC MYA-895 assessed as fungal growth inhibition by double dilution method
Summary of the method: (§1)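 Broth microdilution after CLSI M27-A3/M38-A2 with minor changes. Single colony grown overnight in YPD at 35 °C, 200 rpm. Compound final range 0.06-31.3 µg/mL; incubated 48 h at 35 °C.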

Candida albicans [2] = experiment: Antifungal activity against itraconazole/fluconazole resistant Candida albicans ATCC 90819 assessed as fungal growth inhibition by double dilution method
Summary of the method: (§2)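 Broth microdilution after CLSI M27-A3/M38-A2 with minor modifications. A single colony was grown overnight in YPD at 35 °C with shaking at 200 rpm. Cells were mixed 1:1 with compound (final 0.06-31.3 µg/mL, from DMSO stocks) and incubated 48 h at 35 °C.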

Aspergillus fumigatus [3] = experiment: Antifungal activity against Aspergillus fumigatus NRRL 163 assessed as fungal growth inhibition by double dilution method
Candida albicans [4] = experiment: Antifungal activity against itraconazole/fluconazole resistant Candida albicans ATCC MYA-1237 assessed as fungal growth inhibition by double dilution method; summary of the method: as §2
Aspergillus flavus = experiment: Antifungal activity against Aspergillus flavus ATCC MYA-3631 assessed as fungal growth inhibition by double dilution method
Candida albicans [5] = experiment: Antifungal activity against itraconazole/fluconazole susceptible Candida albicans ATCC MYA-2876 assessed as fungal growth inhibition by double dilution method; summary of the method: as §2
Aspergillus fumigatus [6] = experiment: Antifungal activity against Aspergillus fumigatus NRRL 5109 assessed as fungal growth inhibition by double dilution method
[Candida] auris [7] = Antifungal activity against Candida auris AR Bank # 0390 assessed as fungal growth inhibition by double dilution method; conditions: Candidozyma auris; summary of the method: as §1
Nakaseomyces glabratus [8] = experiment: Antifungal activity against Candida glabrata ATCC 2001 assessed as fungal growth inhibition by double dilution method; summary of the method: as §1
Candida albicans [9] = experiment: Antifungal activity against itraconazole/fluconazole resistant Candida albicans ATCC MYA-1003 assessed as fungal growth inhibition by double dilution method; summary of the method: as §2
[Candida] auris [10] = Antifungal activity against Candida auris AR Bank # 0384 assessed as fungal growth inhibition by double dilution method; conditions: Candidozyma auris; summary of the method: as §1
Pichia kudriavzevii = experiment: Antifungal activity against Pichia kudriavzevii ATCC 6258 assessed as fungal growth inhibition by double dilution method; summary of the method: as §1
Aspergillus terreus = experiment: Antifungal activity against Aspergillus terreus ATCC MYA-3633 assessed as fungal growth inhibition by double dilution method
Nakaseomyces glabratus [11] = experiment: Antifungal activity against Candida glabrata ATCC 22019 assessed as fungal growth inhibition by double dilution method; summary of the method: as §1
Candida albicans [12] = experiment: Antifungal activity against Candida albicans ATCC 10231 assessed as fungal growth inhibition by double dilution method; summary of the method: as §1
Candida albicans [13] = experiment: Antifungal activity against Candida albicans ATCC 64124 assessed as fungal growth inhibition by double dilution method; summary of the method: as §2
Candida albicans [14] = experiment: Antifungal activity against itraconazole/fluconazole susceptible Candida albicans ATCC MYA-2310 assessed as fungal growth inhibition by double dilution method; summary of the method: as §2

Structure (SMILES)	MIC (Aspergillus fumigatus [1]) [µg/mL]	MIC (Aspergillus nidulans) [µg/mL]	MIC (Cryptococcus neoformans) [µg/mL]	MIC (Candida albicans [2]) [µg/mL]	MIC (Aspergillus fumigatus [3]) [µg/mL]	MIC (Candida albicans [4]) [µg/mL]	MIC (Aspergillus flavus) [µg/mL]	MIC (Candida albicans [5]) [µg/mL]	MIC (Aspergillus fumigatus [6]) [µg/mL]	MIC ([Candida] auris [7]) [µg/mL]	MIC (Nakaseomyces glabratus [8]) [µg/mL]	MIC (Candida albicans [9]) [µg/mL]	MIC ([Candida] auris [10]) [µg/mL]	MIC (Pichia kudriavzevii) [µg/mL]	MIC (Aspergillus terreus) [µg/mL]	MIC (Nakaseomyces glabratus [11]) [µg/mL]	MIC (Candida albicans [12]) [µg/mL]	MIC (Candida albicans [13]) [µg/mL]	MIC (Candida albicans [14]) [µg/mL]
COc1ccc(NNC(=O)c2ccc(F)cn2)cc1	> 31.3	1.95 (≈ 7.46 µM)	≤ 0.06	0.98 (≈ 3.75 µM)	> 31.3	0.49 (≈ 1.88 µM)	> 31.3	0.98 (≈ 3.75 µM)	> 31.3	0.49 (≈ 1.88 µM)	1.95 (≈ 7.46 µM)	0.49 (≈ 1.88 µM)	3.9 (≈ 14.9 µM)	0.24 (≈ 0.919 µM)	31.3 (≈ 120 µM)	3.9 (≈ 14.9 µM)	0.24 (≈ 0.919 µM)	0.98 (≈ 3.75 µM)	0.98 (≈ 3.75 µM)
O=C(NNc1cccc(F)c1)c1ccc(Br)cn1	> 31.3	1.95 (≈ 6.29 µM)	0.06 (≈ 0.193 µM)	3.9 (≈ 12.6 µM)	> 31.3	3.9 (≈ 12.6 µM)	15.6 (≈ 50.3 µM)	1.95 (≈ 6.29 µM)	> 31.3	1.95 (≈ 6.29 µM)	> 31.3	0.98 (≈ 3.16 µM)	1.95 (≈ 6.29 µM)	0.24 (≈ 0.774 µM)	0.98 (≈ 3.16 µM)	7.8 (≈ 25.2 µM)	0.49 (≈ 1.58 µM)	0.49 (≈ 1.58 µM)	3.9 (≈ 12.6 µM)
COc1cccc(NNC(=O)c2ccc(Br)cn2)c1	> 31.3	3.9 (≈ 12.1 µM)	0.49 (≈ 1.52 µM)	1.95 (≈ 6.05 µM)	> 31.3	0.98 (≈ 3.04 µM)	> 31.3	0.98 (≈ 3.04 µM)	15.6 (≈ 48.4 µM)	1.95 (≈ 6.05 µM)	3.9 (≈ 12.1 µM)	3.9 (≈ 12.1 µM)	0.98 (≈ 3.04 µM)	0.24 (≈ 0.745 µM)	1.95 (≈ 6.05 µM)	1.95 (≈ 6.05 µM)	0.98 (≈ 3.04 µM)	3.9 (≈ 12.1 µM)	3.9 (≈ 12.1 µM)
